From ChEMBL document CHEMBL1123218, “Synthesis and inhibitory activity on carbonic anhydrase of some new sulpiride analogues studied by means of a new method” (J Med Chem, 1986)
Calls of active or inactive are those of the source. The rule behind the calls is not given here.

molecular target: T1, Carbonic anhydrase (Bos taurus) (UniProt P00921+Q95323+P18915+Q3SZX4); test: Compound was evaluated for the inhibition of carbonic anhydrase enzyme at 0.5 g/L concentration; a=No inhibition detected; type: protein assay
Procedure, shortened: (§1)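 Potentiometric CO2-evolution assay tracked with a pCO2 electrode, 25 ± 0.1 °C, constant stirring, pH 7.0 (0.1 M phosphate buffer), 60 min. NaHCO3 aliquots (0.1 and 5.0 mL) were added to 30 mL buffer at min 2 and 14. CA solution (1.0 mL) was added just before the second bicarbonate addition. Inhibitor was present in the buffer from the assay start.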

inhibition	Structure (SMILES)
No inhibition	CCN1CCC[C@H]1CNC(=O)c1c(OC)c(Br)cc(Br)c1OC
inactive	CCN1CCCC1CNC(=O)c1cc(S(=O)(=O)CC)ccc1OC (stereo not given)

molecular target: T1, Carbonic anhydrase (Bos taurus); test: Compound was evaluated for the inhibition of carbonic anhydrase enzyme at 1.0 g/L concentration; a=No inhibition detected; type: protein assay; procedure, shortened: as §1

inhibition	Structure (SMILES)
No inhibition	CCN1CCC[C@H]1CNC(=O)c1c(OC)c(Br)cc(Br)c1OC
inactive	CCN1CCCC1CNC(=O)c1cc(S(=O)(=O)CC)ccc1OC (stereo not given)

molecular target: T1, Carbonic anhydrase (Bos taurus); test: Evaluated for the inhibition of carbonic anhydrase enzyme at 0.2 g/L concentration; type: protein assay; procedure, shortened: as §1

inhibition	Structure (SMILES)
51.5%	COc1ccc(S(N)(=O)=O)cc1C(=O)N1CCN(CC2CCCCC2)CC1
39.4%	CCN1CCCC1CN(C)C(=O)c1cc(S(N)(=O)=O)ccc1OC (stereo not given)
54.6%	COc1ccc(S(N)(=O)=O)cc1C(=O)N1CCN(CC(=O)NC(C)C)CC1
36.4%	COc1ccc(S(N)(=O)=O)cc1C(=O)N1CCN(CC(C)C)CC1
68.9%	NS(=O)(=O)c1nc(C(=O)N2CCN(Cc3ccccc3)CC2)c[nH]1
42.4%	CC[C@H](C)COc1ccc(S(N)(=O)=O)cc1C(=O)NC[C@@H]1CCCN1CC
39.4%	COc1ccc(S(N)(=O)=O)cc1C(=O)NCCN1CCCCC1
46.2%	CCC(C)CN1CCN(C(=O)c2cc(S(N)(=O)=O)ccc2OC)CC1 (stereo not given)
63.6%	COc1ccc(CN2CCN(C(=O)c3cc(S(N)(=O)=O)ccc3OC)CC2)cc1
61.4%	COc1ccc(S(N)(=O)=O)cc1C(=O)N1CCN(Cc2cc(OC)c(OC)c(OC)c2)CC1
58.3%	COc1ccc(S(N)(=O)=O)cc1C(=O)N1CCN(Cc2ccccc2)CC1
45.5%	COc1ccc(S(N)(=O)=O)cc1C(=O)NCCCN1CCOCC1
45.5%	COc1ccc(S(N)(=O)=O)cc1C(=O)N1CCN(CC(=O)N2CCCC2)CC1
37.9%	COc1ccc(S(N)(=O)=O)cc1CN1CCN(Cc2ccccc2)CC1
46.2%	COc1ccc(S(N)(=O)=O)cc1C(=O)N1CCN2CCCC2C1 (stereo not given)
41.7%	CC[C@H](C)COc1ccc(S(N)(=O)=O)cc1C(=O)NC[C@H]1CCCN1CC
66.7%	COc1cccc(CN2CCN(C(=O)c3cc(S(N)(=O)=O)ccc3OC)CC2)c1
30.3%	COc1ccc(S(N)(=O)=O)cc1C(=O)N1CCNCC1
70.5%	COc1ccc(S(N)(=O)=O)cc1C(=O)N1CCN(Cc2ccc(S(N)(=O)=O)cc2)CC1
36.4%	C=CCN1CCN(C(=O)c2cc(S(N)(=O)=O)ccc2OC)CC1

molecular target: T1, Carbonic anhydrase (Bos taurus); test: Compound was evaluated for the inhibition of carbonic anhydrase enzyme at 0.2 g/L concentration; a=No inhibition detected; type: protein assay; procedure, shortened: as §1

inhibition	Structure (SMILES)
No inhibition	CCN1CCC[C@H]1CNC(=O)c1c(OC)c(Br)cc(Br)c1OC
inactive	CCN1CCCC1CNC(=O)c1cc(S(=O)(=O)CC)ccc1OC (stereo not given)

molecular target: T1, Carbonic anhydrase (Bos taurus); test: Compound was evaluated for the inhibition of carbonic anhydrase enzyme at 2.0 g/L concentration; a=No inhibition detected; type: protein assay; procedure, shortened: as §1

inhibition	Structure (SMILES)
No inhibition	CCN1CCC[C@H]1CNC(=O)c1c(OC)c(Br)cc(Br)c1OC
inactive	CCN1CCCC1CNC(=O)c1cc(S(=O)(=O)CC)ccc1OC (stereo not given)

molecular target: T1, Carbonic anhydrase (Bos taurus); test: Compound was evaluated for the inhibition of carbonic anhydrase enzyme at 1.5 g/L concentration; a=No inhibition detected; type: protein assay; procedure, shortened: as §1

inhibition	Structure (SMILES)
No inhibition	CCN1CCC[C@H]1CNC(=O)c1c(OC)c(Br)cc(Br)c1OC
inactive	CCN1CCCC1CNC(=O)c1cc(S(=O)(=O)CC)ccc1OC (stereo not given)
